Test results published in ChEMBL document CHEMBL1125535, “Benzothiazole hydroxy ureas as inhibitors of 5-lipoxygenase: use of the hydroxyurea moiety as a replacement for hydroxamic acid” (J Med Chem, 1992).

Assays:
[1] = biological target: T1, Polyunsaturated fatty acid 5-lipoxygenase (Homo sapiens, UniProt P09917); assay: In vitro inhibition of ionophore stimulated LTB4 release from human peripheral blood leukocytes.; type: functional
T1 sequence (P09917 whole entry): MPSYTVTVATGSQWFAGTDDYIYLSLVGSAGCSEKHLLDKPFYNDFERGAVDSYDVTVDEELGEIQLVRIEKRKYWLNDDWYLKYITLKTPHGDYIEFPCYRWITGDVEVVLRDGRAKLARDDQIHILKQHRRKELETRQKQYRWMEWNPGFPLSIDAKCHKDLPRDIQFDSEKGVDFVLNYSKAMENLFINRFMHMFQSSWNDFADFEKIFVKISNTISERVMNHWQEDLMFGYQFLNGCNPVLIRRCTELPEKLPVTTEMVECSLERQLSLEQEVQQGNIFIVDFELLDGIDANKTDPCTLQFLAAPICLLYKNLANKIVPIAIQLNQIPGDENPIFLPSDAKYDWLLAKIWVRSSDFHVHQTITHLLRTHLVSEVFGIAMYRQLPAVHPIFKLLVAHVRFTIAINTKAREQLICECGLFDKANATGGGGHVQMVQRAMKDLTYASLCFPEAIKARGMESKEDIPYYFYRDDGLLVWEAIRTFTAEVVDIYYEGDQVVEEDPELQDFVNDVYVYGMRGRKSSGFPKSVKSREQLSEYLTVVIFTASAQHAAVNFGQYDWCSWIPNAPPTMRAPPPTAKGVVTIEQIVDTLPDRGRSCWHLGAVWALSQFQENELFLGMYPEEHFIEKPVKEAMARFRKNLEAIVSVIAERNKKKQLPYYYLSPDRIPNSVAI
Method in brief: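 Leukocytes from pooled human venous blood were isolated by plasmagel sedimentation and erythrocyte lysis, then set to 1×10^6 cells/mL in modified Eagle MEM. Cells were preincubated 5 min at 37 °C with DMSO vehicle or compound, then stimulated 5 min at 37 °C with A23187 (5 µL of 0.1 mM). Reaction stopped on ice with cold Ca-free PBS; supernatant LTB4 measured by [3H]RIA.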

[2] = system: Mus musculus; assay: In vivo 5-Lipoxygenase inhibitory activity by using mouse zymosan peritonitis model; type: functional, organism-based
Method in brief: (§1)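 CD-1 mice (18–25 g) received compound orally in 0.5% methyl cellulose, then 3 mg zymosan-A in 0.5 mL 0.9% saline ip 1 h later. Samples were held on ice ≥30 min and spun at 28000g for 15 min at 4 °C. Supernatants were dried under nitrogen and stored at −70 °C. LTC4 measured by [3H]RIA on a 1:20 dilution.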

[3] = system: Mus musculus; assay: In vivo 5-Lipoxygenase inhibitory activity by using mouse zymosan peritonitis model; inactive; type: functional, organism-based; method in brief: as §1
[4] = biological target: T1, Polyunsaturated fatty acid 5-lipoxygenase; assay: In vitro effective concentration required to inhibit ionophore stimulated-human peripheral blood leukocytes; inactive; type: functional

EC50 [1] | EC50 [2] | EC50 [3] | EC50 [4] | Compound
39 nM |  |  |  | CN(O)C(=O)CCSc1nc2ccccc2s1
90 nM | 41 mg/kg |  |  | CN(O)C(=O)NCCSc1nc2ccccc2s1
130 nM |  | Not Active |  | CC(C)N(O)C(=O)NCCSc1nc2ccccc2s1
5200 nM |  | Not Active |  | O=C(NO)NCCSc1nc2ccccc2s1
1070 nM | 65.9 mg/kg |  |  | CN(O)C(=O)NCSc1nc2ccccc2s1
 |  | Not Active | Not Active | CONC(=O)NCCSc1nc2ccccc2s1
110 nM |  | Not Active |  | CCOc1ccc2nc(SCCNC(=O)N(C)O)sc2c1
 |  |  | Not Active | CNC(=O)CCSc1nc2ccccc2s1
70 nM |  | Not Active |  | CC(C)N(O)C(=O)NCCCSc1nc2ccccc2s1
45 nM | 23 mg/kg |  |  | CN(O)C(=O)NCCCSc1nc2ccccc2s1
3200 nM |  | Not Active |  | CN(O)C(=O)NCCSc1nc2cc(C(F)(F)F)ccc2s1
 |  | Not Active | Not Active | CNC(=O)NCCSc1nc2ccccc2s1
160 nM |  | Not Active |  | CC(C)c1ccc2nc(SCCNC(=O)N(C)O)sc2c1
 | 8.5 mg/kg |  |  | NC1=NN(c2cccc(C(F)(F)F)c2)CC1 [BW-755C]
20 nM |  |  |  | CN(O)C(=O)CCSc1nc2cc(Cl)ccc2s1
20 nM | 23.1 mg/kg |  |  | CN(O)C(=O)NCCSc1nc2cc(Cl)ccc2s1
70 nM |  | Not Active |  | CC(C)N(O)C(=O)NCCSc1nc2cc(Cl)ccc2s1
390 nM |  | Not Active |  | CCOc1ccc2nc(SCCNC(=O)N(O)C(C)C)sc2c1
530 nM |  | Not Active |  | CN(O)C(=O)NCCSc1nc2cccc(Cl)c2s1
70 nM |  |  |  | CN(O)C(=O)CSc1nc2ccccc2s1
130 nM |  |  |  | CN(O)C(=O)/C=C/Sc1nc2ccccc2s1
 |  | Not Active | Not Active | CON(C)C(=O)NCCSc1nc2ccccc2s1
24500 nM |  | Not Active |  | O=C(NO)NCCSc1nc2cc(Cl)ccc2s1
 | 1.6 mg/kg |  |  | CC(c1cc2ccccc2s1)N(O)C(N)=O (stereo not drawn) [ZILEUTON]
70 nM | 44.5 mg/kg |  |  | COc1ccc(-n2nc(CCC(=O)N(C)O)cc2-c2ccc(Cl)cc2)cc1 [TEPOXALIN]
